Source: PubChem BioAssay
An excerpt weighted towards active compounds, which were near 1.4% of everything screened.
GSTO1 counter = blocks human GSTO1 in RBBP9 counter-screen; P78417; recombinant GSTO1, activity-based probe fluorescence polarization; inhibition, % at 5.96 µM; actives 1.1% (n = 300,000); AID 1974;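 active = inhibition above the campaign mean inhibition plus 3 SD, cut at about 35% in these data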
TDP2 absorb = TDP2 (human) inhibition, absorbance primary screen; recombinant TDP2, T5PNP hydrolysis, p-nitrophenol absorbance 415 nm; inhibition, % at 12.8 µM; AID 720702; O95551; actives 0.34% (n = 370,000);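 active = inhibition above the mean of all tested compounds plus 3 SD, set per campaign, cut at about 25% in these data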
Target sequence (O95551 whole entry, looked up): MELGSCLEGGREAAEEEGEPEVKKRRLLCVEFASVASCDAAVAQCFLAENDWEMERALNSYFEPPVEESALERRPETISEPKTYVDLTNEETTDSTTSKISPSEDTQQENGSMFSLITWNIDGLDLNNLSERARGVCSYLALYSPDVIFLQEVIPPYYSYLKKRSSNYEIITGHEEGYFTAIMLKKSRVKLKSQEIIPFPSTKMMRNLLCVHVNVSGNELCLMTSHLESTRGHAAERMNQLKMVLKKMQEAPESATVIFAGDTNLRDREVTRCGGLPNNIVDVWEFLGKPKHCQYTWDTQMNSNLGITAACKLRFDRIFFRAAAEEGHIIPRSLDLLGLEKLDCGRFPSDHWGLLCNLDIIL
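Read-out basis: percent inhibition. System: recombinant human TDP2. Buffer or medium: Mg2+-containing Tris-HCl buffer, pH 7.5. Repeats: single replicate. Timing: reaction 2 h, 37 °C. Benchmarks: high control without enzyme, low control DMSO plus TDP2. Probe or stimulus: 5 mM T5PNP. Doses: 12.8 µM only. Measured by: epi absorbance of p-nitrophenol freed from T5PNP by hydrolysis.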
PAD4 inh = blocks human protein arginine deiminase 4; actives 0.41% (n = 330,000); inhibition, % at 6.36 µM; AID 485272; recombinant PAD4, RCA probe fluorescence polarization;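 active = percent inhibition above a cutoff equal to the mean of all tested compounds plus 3 SD, cut at about 15% in these data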
Fh CTSL1 inh = cathepsin L1 inhibition, PFM18AAP counter-screen; actives 0.49% (n = 300,000); recombinant F. hepatica cathepsin L1, Z-Leu-Arg-MCA fluorescence; inhibition, % at 5.96 µM;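 active = inhibition above the mean of all tested compounds plus 3 SD, set per screening campaign, cut at about 17% in these data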
Of the large screens only hits and unclear results are named; the others gave an inactive call; ! = not active in a repeat.

CCOc1ccc(-n2c(SCC(=O)Nc3cccc4ccccc34)nnc2-c2ccncc2)cc1	none (no result: GSTO1 counter, PAD4 inh, Fh CTSL1 inh)
CCC(C)C(NC(=O)c1ccccc1NC(=O)c1ccc(OC)cc1)C(=O)NCc1ccco1 (stereo unspecified)	Fh CTSL1 inh 45
CC(C)CC(C(=O)OCC(=O)Nc1cccc(Cl)c1)N1C(=O)C2CC=CCC2C1=O (stereo unspecified)	Fh CTSL1 inh 22
O=C1CC(=O)N(Cc2ccco2)C(=O)N1	GSTO1 counter 37
CC(C)(N[C@@H](Cc1c[nH]c2ccccc12)C(=O)NCCCc1ccccc1)C(=O)NCc1ccccc1	none (no result: GSTO1 counter, PAD4 inh, Fh CTSL1 inh)
O=C(CN1C(=O)/C(=C\c2ccco2)SC1=S)Nc1ccc(O)cc1C(=O)O	none
C[C@H](NC(=O)C1CC(=O)N(c2ccc3c(c2)OCCO3)C1)C(=O)NCc1ccco1 (stereo partly specified)	none
CN(c1cccnc1)c1ccc(NC(=O)Cc2c[nH]c3ccccc23)cc1-c1ccc(F)c(F)c1	none (no result: GSTO1 counter, PAD4 inh, Fh CTSL1 inh)
COc1cc(OC)c(/C=C2\C(=O)Nc3ccccc32)c(OC)c1	Fh CTSL1 inh 38
Cc1ccc(C(=O)Nc2ccc(C(=O)N/N=C/c3ccccn3)cc2)cc1	Fh CTSL1 inh 19
COc1cc(/C=C2\SC(=S)N(NC(=O)c3ccc(O)cc3)C2=O)ccc1O	none
CCOc1cc(N2CCOCC2)c(OCC)cc1NC(=O)COC(=O)c1cccc2ccccc12	Fh CTSL1 inh 30.3
N/C(CCS(=O)(=O)c1ccc(Cl)cc1)=N\OC(=O)c1ccccc1C(F)(F)F	Fh CTSL1 inh 18.6
COc1ccc(CN2C[C@]3(C=C4CCCCC4n4c(=O)n(-c5ccccc5)c(=O)n43)N(C(=O)OCc3ccccc3)C2=NC(=O)c2ccccc2)c(OC)c1 (stereo partly specified)	none (no result: GSTO1 counter, PAD4 inh, Fh CTSL1 inh)
Oc1ccc(N=C/C=C/c2ccc(Br)cc2)cc1-c1nc2ccccc2s1	GSTO1 counter 36.3 (no result: TDP2 absorb)
O=C(O)c1ccc2nc(-c3ccccc3)c(-c3ccccc3)nc2c1	none
CC1(C)CC2(CC(c3ccc(F)cc3)c3ccc(O)cc3O2)NC(=S)N1 (stereo unspecified)	none
CN(C)C=NC(=O)c1cc(C(=O)c2ccc(Cl)cc2)c[nH]1	Fh CTSL1 inh 18
O=C(Cc1cc(=O)[nH][nH]1)N/N=C/C=C/c1ccccc1	GSTO1 counter 36!
CCN1CCN(c2nc3ccccc3nc2C(C#N)S(=O)(=O)c2ccc(C)cc2)CC1 (stereo unspecified)	none
C=CCN1[C@H](C#N)[C@@H](c2ccc(C#Cc3cccnc3)cc2)[C@H]1CO	none (no result: GSTO1 counter, PAD4 inh, Fh CTSL1 inh)
COC(=O)CCC/C=C1/SCC(NC(=O)c2ccccc2)C1O (stereo unspecified)	Fh CTSL1 inh 48
Cc1cccc(N/C=C/c2onc(C)c2[N+](=O)[O-])c1	none
O=C(O)c1ccc(S(=O)(=O)Nc2ccc(O)c(Sc3nc4ccccc4s3)c2)cc1	GSTO1 counter 55
Cn1cc(CN2CCc3sccc3C2)c(-c2ccccc2F)n1	none
O=C(NCc1ccccc1)OCCN1C(=O)CCC12CCC(c1ccc(Cl)cc1)CC2 (stereo unspecified)	none (no result: GSTO1 counter, PAD4 inh, Fh CTSL1 inh)
Cc1ccc(/C=C/C(=O)OC(C)C(=O)Nc2ccc(Cl)cn2)o1 (stereo unspecified)	Fh CTSL1 inh 28
COC(=O)[C@]12C[C@H](CC(=O)NCC34CC5CC(CC(C5)C3)C4)C(=O)N(CCc3ccc(OC)c(OC)c3)C1=C[C@H](C(C)(C)C)O[C@@H]2C	none (no result: GSTO1 counter, PAD4 inh, Fh CTSL1 inh)
COc1cc(N)c(Cc2nccc3cc(OC)c(OC)cc23)cc1OC	none
S=C(N/N=C/c1ccc(Cl)cc1)N1CCOCC1	Fh CTSL1 inh 19
CC(C)C(=O)NNC(=O)CSc1ncnc2c1cnn2-c1ccccc1Cl	Fh CTSL1 inh 43.9
CC1CCCC(NC(=O)NC(=O)CCl)C1C (stereo unspecified)	GSTO1 counter 99, Fh CTSL1 inh 24
COC(=O)[C@]12C[C@H](CC(=O)NCCCCc3ccccc3)C(=O)N(CCc3ccc(OC)c(OC)c3)C1=C[C@H](C(C)(C)C)O[C@@H]2C	none (no result: GSTO1 counter, PAD4 inh, Fh CTSL1 inh)
Cn1c(CS/C(N)=N/N=C/c2ccccc2)c(Br)c(=O)n1-c1ccccc1	Fh CTSL1 inh 37
Cc1nnc(NC(=O)CSc2nc3ccccc3o2)s1	GSTO1 counter 37
N#Cc1cccc(NC(=O)CSc2ccc3c4c(cccc24)C(=O)c2ccccc2-3)c1	GSTO1 counter 36
COc1ccc(-c2cc(=O)c3c(O)cc(O)cc3o2)cc1	none
COC(=O)CSc1nnc([C@H](CC(C)C)NC(=O)OC(C)(C)C)o1	Fh CTSL1 inh 52
